What was measured:
HIF-1α [1] = assay: HIF-1α stabilisation immunoblot in RCC4/VHL cells; assay type: cell-based, human; settings: 200 μM and 1mM
HIF-1α [2] = assay: HIF-1α stabilisation immunoblot in Hep3B cells; assay type: cell-based, human; settings: for HIF-1α stabilization / HIF-1α stabilization in presence of Fe(II) / Cell-based activity HIF-1α Induction: Hep3B cells, 6 h; for HIF-1α stabilization: absence of added Fe(II); for HIF-1α stabilization in presence of Fe(II): equimolar amount of Fe(II); for Cell-based activity HIF-1α Induction: methyl or ethyl esters (numbers in parentheses) tested, 0.1 mM and 1 mM
Procedure, shortened: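 Confluent human Hep3B hepatoma cells given methyl or ethyl ester forms of test compounds (100 mM DMSO stock) for 6 h under normoxia. Fe(II) experiments added equimolar Fe(II) either at the start or for the final 2 h, with DFO and DMOG as comparators. Whole-cell lysate immunoblots probed with mouse anti-HIF-1α (clone 54).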

[3] = target: catalytic domain of PHD2 (residues 181-426) (Homo sapiens, UniProt Q9GZT9); assay: Non-denaturing ESI-MS binding to PHD2 in presence of Fe; settings: standard conditions; for PHD2-iron-compound complex formation / binding of a second iron in ESI-MS: 2 equiv. Fe(II), 1 equiv. compound; for ESI-MS competition with NOG for binding to PHD2: equimolar NOG
Sequence of catalytic domain of PHD2 (residues 181-426) (Q9GZT9 181-426): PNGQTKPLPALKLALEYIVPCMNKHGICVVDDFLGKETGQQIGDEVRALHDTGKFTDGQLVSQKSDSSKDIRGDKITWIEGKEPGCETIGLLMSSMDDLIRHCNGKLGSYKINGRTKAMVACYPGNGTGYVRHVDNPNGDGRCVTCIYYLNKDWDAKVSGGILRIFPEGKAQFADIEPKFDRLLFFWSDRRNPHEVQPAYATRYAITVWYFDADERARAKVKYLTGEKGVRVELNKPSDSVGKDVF

PHD2 = PHD2 (Homo sapiens, UniProt Q9GZT9); assay: AlphaScreen PHD2 inhibition assay; assay type: biochemical; settings: 10μM and 300μM of compounds
Sequence of PHD2 (Q9GZT9 181-426): as above

[4] = tested on: HIF prolyl and asparaginyl hydroxylases; assay: HIF-1α prolyl; assay type: cell-based, human; settings: RCC4 cells, 1 mM and 2 mM
Procedure, shortened: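 VHL-defective RCC4 renal carcinoma cells carrying empty vector (RCC4/VA), which cannot degrade HIF-1α by the proteasome, grown to confluence and treated 5 h with test compound from 100 mM DMSO stock. Whole-cell lysate immunoblots probed with Hyp564- and HyAsn803-specific antibodies. Signals normalised to HIF-1α band intensity, with β-tubulin/β-actin as loading controls. DMSO negative and DMOG positive controls.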

Compound: O=C(O)/C=C/C(=O)NNC(=O)c1cc2ccccc2cn1 [Compound 14]
- HIF-1α upregulation (HIF-1α [1]): almost no HIF-1α induction

Compound: CC(=O)N(O)CCCCCNC(=O)CCC(=O)N(O)CCCCCNC(=O)CCC(=O)N(O)CCCCCN [DFO, deferoxamine]
- HIF-1α stabilization (HIF-1α [2]): induced HIF-1α stabilization
- HIF-1α stabilization in presence of Fe(II) (HIF-1α [2]): HIF-1α stabilization was not observed

Compound: O=C(O)/C=C/C(=O)NNC(=O)c1ccccn1 [Compound 5]
- PHD2-iron-compound complex formation / binding of a second iron in ESI-MS [3]: only bound to one iron
- HIF-1α upregulation (HIF-1α [1]): upregulated HIF-1α, but to a lesser extent than its ester

Compound: O=C(O)/C=C/C(=O)NNC(=O)c1cccnc1 [Compound 9]
- ESI-MS competition with NOG for binding to PHD2 [3]: compete effectively with NOG for binding to PHD2

Compound: O=C(O)CCCC(=O)NNC(=O)c1ccccn1 [Compound 2]
- PHD2-iron-compound complex formation / binding of a second iron in ESI-MS [3]: formed a two-iron complex with PHD2
- PHD2 inhibition in initial two-concentration screening (PHD2): weak PHD2 inhibitors

Compound: COC(=O)CNC(=O)C(=O)OC [DMOG, Dimethyloxalyl glycine]
- Inhibition of HIF prolyl-hydroxylation [4]: only partially inhibited
- HIF-1α stabilization (HIF-1α [2]): induced HIF-1α stabilization
- HIF-1α stabilization in presence of Fe(II) (HIF-1α [2]): reduction in HIF-1α stabilization
- Cell-based activity HIF-1α Induction (HIF-1α [2]): Active

Compound: O=C(O)/C=C\C(=O)NNC(=O)c1ccccn1 [Compound 4]
- PHD2 inhibition in initial two-concentration screening (PHD2): weak PHD2 inhibitors

Compound: O=C(O)CCC(=O)NNC(=O)c1cc2ccccc2cn1 [Compound 11]
- ESI-MS competition with NOG for binding to PHD2 [3]: compete effectively with NOG for binding to PHD2
- HIF-1α levels, free carboxylate compounds (HIF-1α [2]; human hepatoma Hep3B cells, free acid form): did not up-regulate HIF-1α levels

Compound: O=C(O)CNC(=O)c1nc(Cl)c2ccccc2c1O [BIQ, 2-(1-chloro-4-hydroxyisoquinoline-3-carboxamido)acetic acid]
- Cell-based activity HIF-1α Induction (HIF-1α [2]): Active

From paper PMC4677462 (Organic & biomolecular chemistry, 2012)
